The term MIC denotes the least concentration at which growth counts as inhibited. A higher MIC goes with a less susceptible organism.

What all share (type): functional
The subject of assay [1] is Staphylococcus aureus. The assay is described as follows: Antibacterial activity against methicillin-resistant Staphylococcus aureus ATCC 33591 after 12 to 18 hrs. Put shortly:
(§1)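 Broth microdilution MIC. Bacteria grown in Trypticase Soy broth at 35 °C for 1–2 h, adjusted with broth to A625 0.08–0.1, then 100 µL diluted into 10 mL broth. Wells received diluted inoculum plus 2-fold serial dilutions of compound. Incubated 35 °C for 12–18 h. MIC taken as lowest concentration inhibiting growth, in µg/mL.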

The test system of assay [2] is Klebsiella pneumoniae. The assay is described as follows: Antibacterial activity against Klebsiella pneumoniae ATCC 13883 after 12 to 18 hrs. Put shortly:
(§2)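 Broth microdilution in Trypticase Soy broth. Bacteria grown at 35 °C for 1–2 h, adjusted with broth to A625 0.08–0.1, then diluted 100 µL into 10 mL broth. 50 µL inoculum was combined with 50 µL of 2-fold serial compound dilutions and incubated at 35 °C for 12–18 h. MIC taken as the lowest concentration inhibiting growth.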

The subject of assay [3] is Klebsiella pneumoniae. The assay is described as follows: Antibacterial activity against Klebsiella pneumoniae ATCC 700603 after 12 to 18 hrs. Put shortly:
as §2

The test system of assay [4] is Escherichia coli. The assay is described as follows: Antibacterial activity against aminoglycoside-resistant Escherichia coli TG1 pTZ19U-3 after 12 to 18 hrs. In outline:
as §1

Assay [5] concerns Escherichia coli. The assay is described as follows: Antibacterial activity against aminoglycoside-susceptible Escherichia coli TG1 after 12 to 18 hrs. Put shortly: as §1
The subject of assay [6] is Escherichia coli. The assay is described as follows: Antibacterial activity against aminoglycoside-resistant Escherichia coli TG1 pSF815 after 12 to 18 hrs. In outline:
as §1

The subject of assay [7] is Escherichia coli. The assay is described as follows: Antibacterial activity against Escherichia coli ATCC 25922 after 12 to 18 hrs. Put shortly:
as §1

The test system of assay [8] is Pseudomonas aeruginosa. The assay is described as follows: Antibacterial activity against Pseudomonas aeruginosa ATCC 27853 after 12 to 18 hrs. Put shortly: as §2

Values after ≈ are worked out from the molar mass of the structure shown.

As to `C[C@H]1O[C@@H](O[C@@H]2[C@@H](O)[C@H](NC(=O)[C@@H](O)CCN)C[C@H](N)[C@H]2O[C@H]2O[C@H](CN)[C@@H](O)[C@H](O)[C@H]2N)[C@H](O)[C@@H](O)[C@@H]1N`, the MIC in assay [1] is no less than 32 µg/mL; in assay [2] it was 1 µg/mL (≈ 1.76 µM); in assay [3] it was 1 µg/mL (≈ 1.76 µM); in assay [4], 4 µg/mL (≈ 7.03 µM); in assay [5], 4 µg/mL (≈ 7.03 µM); in assay [6], 2 µg/mL (≈ 3.52 µM). Besides, the MIC in assay [7] is 8 µg/mL (≈ 14.1 µM); in assay [8] it was 2 µg/mL (≈ 3.52 µM).
Turning to `C[C@H]1O[C@@H](O[C@@H]2[C@@H](OCCN)[C@H](NC(=O)[C@@H](O)CCN)C[C@H](N)[C@H]2O[C@H]2O[C@H](CN)[C@@H](O)[C@H](O)[C@H]2N)[C@H](O)[C@@H](O)[C@@H]1N`, the MIC in assay [1] was no less than 32 µg/mL; in assay [2] it was 4 µg/mL (≈ 6.54 µM); in assay [3], 2 µg/mL (≈ 3.27 µM); in assay [4], 1 µg/mL (≈ 1.63 µM); in assay [5], 8 µg/mL (≈ 13.1 µM); in assay [6], 2 µg/mL (≈ 3.27 µM). In addition, the MIC in assay [7] turned out to be 8 µg/mL (≈ 13.1 µM); in assay [8], 0.5 µg/mL (≈ 0.817 µM).
Take `CCCO[C@@H]1[C@@H](O[C@@H]2O[C@H](C)[C@@H](N)[C@H](O)[C@H]2O)[C@H](O[C@H]2O[C@H](CN)[C@@H](O)[C@H](O)[C@H]2N)[C@@H](N)C[C@H]1NC(=O)[C@@H](O)CCN`: the MIC in assay [4] was no less than 32 µg/mL; in assay [5] it was 8 µg/mL (≈ 13.1 µM); in assay [6], no less than 32 µg/mL; in assay [7] it was no less than 32 µg/mL.
For `C[C@H]1O[C@@H](O[C@@H]2[C@@H](OCCO)[C@H](NC(=O)[C@@H](O)CCN)C[C@H](N)[C@H]2O[C@H]2O[C@H](CN)[C@@H](O)[C@H](O)[C@H]2N)[C@H](O)[C@@H](O)[C@@H]1N`, the MIC was found to be 16 µg/mL (≈ 26.1 µM) in assay [4], 2 µg/mL (≈ 3.26 µM) in assay [5], 8 µg/mL (≈ 13.1 µM) in assay [6] and 16 µg/mL (≈ 26.1 µM) in assay [7].
On to `NC[C@@H]1O[C@H](O[C@H]2[C@@H](O)[C@H](O[C@@H]3[C@@H](O)[C@H](N)C[C@H](N)[C@H]3O[C@H]3O[C@H](CN)[C@@H](O)[C@H](O)[C@H]3N)O[C@@H]2CO)[C@H](N)[C@@H](O)[C@@H]1O` [FRAMYCETIN], for which the MIC is no less than 32 µg/mL in assay [1]; 8 µg/mL (≈ 13 µM) in assay [2]; 16 µg/mL (≈ 26 µM) in assay [3]; no less than 32 µg/mL in assay [4]; 4 µg/mL (≈ 6.51 µM) in assay [5]; 4 µg/mL (≈ 6.51 µM) in assay [6]. The minimum inhibitory concentration (MIC) came out at 4 µg/mL (≈ 6.51 µM) in assay [7] and 0.5 µg/mL (≈ 0.813 µM) in assay [8].
On to `C[C@H]1O[C@@H](O[C@@H]2[C@@H](O)[C@H](N)C[C@H](N)[C@H]2O[C@H]2O[C@H](CN)[C@@H](O)[C@H](O)[C@H]2N)[C@H](O)[C@@H](O)[C@@H]1N`, for which the MIC in assay [1] was no less than 32 µg/mL; in assay [2], 4 µg/mL (≈ 8.56 µM); in assay [3], 16 µg/mL (≈ 34.2 µM); in assay [4] it was no less than 32 µg/mL; in assay [5], 8 µg/mL (≈ 17.1 µM); in assay [6] it was 8 µg/mL (≈ 17.1 µM). Also, the MIC in assay [7] worked out at 8 µg/mL (≈ 17.1 µM); in assay [8] it was 4 µg/mL (≈ 8.56 µM).
For the compound `NC[C@H]1O[C@H](O[C@H]2[C@H](O[C@@H]3O[C@H](CO)[C@@H](O)[C@H]3O)[C@@H](O)[C@H](N)C[C@@H]2N)[C@H](N)[C@@H](O)[C@@H]1O` [RIBOSTAMYCIN], the MIC is no less than 32 µg/mL in assay [4], 4 µg/mL (≈ 8.8 µM) in assay [5], 4 µg/mL (≈ 8.8 µM) in assay [6] and 8 µg/mL (≈ 17.6 µM) in assay [7].
On to `NCC[C@H](O)C(=O)N[C@@H]1C[C@H](N)[C@@H](O[C@H]2O[C@H](CN)[C@@H](O)[C@H](O)[C@H]2N)[C@H](O[C@@H]2O[C@H](CO)[C@H](O)[C@H]2O)[C@H]1O` [BUTIROSIN A], for which the MIC in assay [1] is no less than 32 µg/mL; in assay [2], 1 µg/mL (≈ 1.8 µM); in assay [3] it was 1 µg/mL (≈ 1.8 µM); in assay [4], 0.5 µg/mL (≈ 0.9 µM); in assay [5], 1 µg/mL (≈ 1.8 µM); in assay [6] it was 0.5 µg/mL (≈ 0.9 µM). The MIC in assay [7] is 4 µg/mL (≈ 7.2 µM); in assay [8], 1 µg/mL (≈ 1.8 µM).

These data come from ChEMBL document CHEMBL1137524, “Synthesis and antibacterial activity of pyranmycin derivatives with N-1 and O-6 modifications” (2007).
